Data: ChEMBL document CHEMBL3286172, “Exploring the role of 2-chloro-6-fluoro substitution in 2-alkylthio-6-benzyl-5-alkylpyrimidin-4(3H)-ones: effects in HIV-1-infected cells and in HIV-1 reverse transcriptase enzymes” (J Med Chem, 2014)

Experiments:
[1] = tested on: Human immunodeficiency virus 1; test: Antiviral activity against wild type HIV-1 NL4-3 infected in human MT4 cells assessed as inhibition of virus-induced cytopathic effect by MTT method; format: functional, organism-based; conditions: Human immunodeficiency virus 1, NL4-3, MT4
How it was run: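 MT-4 lymphoid cells infected with wild-type HIV-1 NL4-3 while exposed to a range of drug concentrations. Viable cells counted by tetrazolium (MTT) colorimetry at day 5 post-infection. Means of at least two experiments.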

[2] = Cytotoxicity against human MT4 cells assessed as induction of cell death by MTT method; format: cell-based
How it was run: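 Mock-infected MT-4 cells exposed to a range of drug concentrations. Viability read by MTT colorimetry at day 5. […] Top concentration was limited where compound precipitated in the culture medium. Means of at least two experiments.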

[3] = Selectivity index, ratio of CC50 for human MT4 cells to EC50 for wild type HIV-1 NL4-3 infected in human MT4 cells; format: toxicity, cell-based; conditions: read-out: Ratio CC50/EC50
How it was run: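 Ratio of CC50 to EC50, both from MTT readings in MT-4 cells at day 5. CC50 was taken in mock-infected cells and EC50 in cells infected with wild-type NL4-3. Values are means of at least two experiments.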

[4] = tested on: Human immunodeficiency virus 1; test: Antiviral activity against HIV-1 harboring NNTRI-resistant reverse transcriptase K103N mutant infected in human MT4 cells assessed as inhibition of virus-induced cytopathic effect by MTT method; format: functional, organism-based; conditions: Human immunodeficiency virus 1, MT4
[5] = tested on: Human immunodeficiency virus 1; test: Antiviral activity against HIV-1 harboring NNTRI-resistant reverse transcriptase Y181C mutant infected in human MT4 cells assessed as inhibition of virus-induced cytopathic effect by MTT method; format: functional, organism-based; conditions: Human immunodeficiency virus 1, MT4
How it was run: (§1)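 MT-4 lymphoid cells infected with HIV-1 carrying RT K103N, Y181C or Y188L, with a range of drug concentrations present. Viable cells counted by MTT colorimetric assay at day 5 post-infection. […] Highest concentration tested was limited by precipitation in culture medium. Means of at least two experiments.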

[6] = tested on: Human immunodeficiency virus 1; test: Antiviral activity against HIV-1 harboring NNTRI-resistant reverse transcriptase Y188L mutant infected in human MT4 cells assessed as inhibition of virus-induced cytopathic effect by MTT method; format: functional, organism-based; conditions: Human immunodeficiency virus 1, MT4; how it was run: as §1
[7] = tested on: Human immunodeficiency virus 1; test: Fold resistance, ratio of EC50 for HIV-1 harboring NNTRI-resistant reverse transcriptase K103N mutant infected in human MT4 cells to EC50 for wild type HIV-1 NL4-3 infected in human MT4 cells; format: functional
[8] = tested on: Human immunodeficiency virus 1; test: Fold resistance, ratio of EC50 for HIV-1 harboring NNTRI-resistant reverse transcriptase Y181C mutant infected in human MT4 cells to EC50 for wild type HIV-1 NL4-3 infected in human MT4 cells; format: functional
How it was run: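 MT-4 cells infected with HIV-1 mutant (K103N or Y181C) or wild-type NL4-3, with drug present. […] Fold resistance is the mutant EC50 divided by the wild-type NL4-3 EC50. EC50 values are means of at least two experiments.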

[9] = tested on: Human immunodeficiency virus 1; test: Fold resistance, ratio of ID50 for HIV-1 recombinant NNTRI-resistant reverse transcriptase L100I mutant to ID50 for wild type HIV-1 recombinant reverse transcriptase
How it was run: (§2)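 Recombinant wt or mutant HIV-1 RT, purified to >95%, at 2-4 nM. RNA-dependent DNA polymerase activity with 0.5 µg poly(rA)/oligo(dT)10:1 (0.3 µM 3'-OH ends), 10 µM [3H]-dTTP and 8% final DMSO. Incorporation was sampled at 2-min intervals. ID50 came from fitting to a fully non-competitive model. Ratio is ID50 mutant/ID50 wt. Means of at least three experiments.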

[10] = tested on: Human immunodeficiency virus 1; test: Fold resistance, ratio of ID50 for HIV-1 recombinant NNTRI-resistant reverse transcriptase K103N mutant to ID50 for wild type HIV-1 recombinant reverse transcriptase; how it was run: as §2
[11] = tested on: Human immunodeficiency virus 1; test: Fold resistance, ratio of EC50 for HIV-1 harboring NNTRI-resistant reverse transcriptase Y188L mutant infected in human MT4 cells to EC50 for wild type HIV-1 NL4-3 infected in human MT4 cells; format: functional
How it was run: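 HIV-1 NL4-3 (wt) or Y188L mutant infection of MT-4 cells across a range of drug concentrations. Viable cells were counted by MTT at day 5 post-infection. […] Fold resistance is mutant EC50 over wt EC50. Means of at least two experiments.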

[12] = biological target: Human immunodeficiency virus type 1 reverse transcriptase (Human immunodeficiency virus 1) (UniProt Q72547)
[13] = tested on: Human immunodeficiency virus type 1 reverse transcriptase (Human immunodeficiency virus 1), Q72547 [K103N]
[14] = tested on: Human immunodeficiency virus type 1 reverse transcriptase (Human immunodeficiency virus 1), Q72547 [L100I]
[15] = tested on: Human immunodeficiency virus 1; test: Fold resistance, ratio of ID50 for HIV-1 recombinant NNTRI-resistant reverse transcriptase Y181I mutant to ID50 for wild type HIV-1 recombinant reverse transcriptase
How it was run: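 RNA-dependent DNA polymerase activity with 0.5 µg poly(rA)/oligo(dT)10:1 (0.3 µM 3'-OH ends), 10 µM [3H]-dTTP and 8% final DMSO. Incorporation was sampled at 2-min intervals. ID50 came from fitting to a fully non-competitive model. Means of at least three experiments.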

SMILES	EC50 [1] [nM]	CC50 [2] [nM]	selectivity ratio [3]	EC50 [4] [nM]	EC50 [5] [nM]	EC50 [6] [nM]	Ratio EC50 [7]	Ratio EC50 [8]	Ratio [9]	Ratio [10]	Ratio EC50 [11]	ID50 [12] [nM]	ID50 [13] [nM]	ID50 [14] [nM]	Ratio [15]
CCCSc1nc(Cc2c(F)cccc2Cl)cc(=O)[nH]1	260	> 80000	> 308	18800	8200	> 80000	72	31							
CCC(C)Sc1nc(Cc2c(F)cccc2Cl)cc(=O)[nH]1 (stereo not drawn)	160	> 76000	> 475	25200	8300	> 76000	157	52							
CCCCSc1nc(Cc2c(F)cccc2Cl)cc(=O)[nH]1	290	> 76000	> 262	29200	16700	> 76000	101	58							
O=c1cc(Cc2c(F)cccc2Cl)nc(SC2CCCC2)[nH]1	150	> 74000	> 493	42100	18300	> 74000	281	122							
Cc1c(Cc2c(F)cccc2Cl)nc(SC(C)C)[nH]c1=O	120	> 76000	> 633	10600	8400	> 76000	88	70							
CC[C@H](C)Sc1nc([C@@H](C)c2c(F)cccc2Cl)cc(=O)[nH]1	144	> 73000	> 507	7640	> 73300	> 73300	53		4						
CC[C@@H](C)Sc1nc([C@@H](C)c2c(F)cccc2Cl)cc(=O)[nH]1	47	> 52000	> 1110	5560	13200	> 51600	118	281	4	365					
CC[C@@H](C)Sc1nc([C@H](C)c2c(F)cccc2Cl)c(C)c(=O)[nH]1	0.06	> 70400		15	87	390			41	101					
CC[C@@H](C)Sc1nc([C@@H](C)c2c(F)cccc2Cl)c(C)c(=O)[nH]1	1.4	> 70400		150	890	3300			37	69					
CC[C@H](C)Sc1nc([C@@H](C)c2c(F)cccc2Cl)c(C)c(=O)[nH]1	3660	> 47000		> 47000	> 47000	> 47000			0.2						
CCC(c1nc(SC(C)C)[nH]c(=O)c1C)c1c(F)cccc1F (racemic)	4	> 30000	> 7500	530	750	270	132	187			67	4	310	210	
CCC(C)Sc1nc(C(CC)c2c(F)cccc2F)c(C)c(=O)[nH]1 (racemic)	0.8	> 3000	> 3750	200	300	900	250	375			1125	6	140	48	
CCC(c1nc(SC2CCCC2)[nH]c(=O)c1C)c1c(F)cccc1F (racemic)	11	30000	2730	1000	1100	1600	91	100			145	5	380	110	
CC(C)Sc1nc(C(C)c2c(F)cccc2Cl)cc(=O)[nH]1 (racemic)	2	> 75000	> 37500	1100	7500	30700	550	3750			15350	8	1300	340	
CCCSc1nc(C(C)c2c(F)cccc2Cl)cc(=O)[nH]1 (racemic)	3	> 75000	> 25000	890	2300	7900	297	767			2633	8	1300	500	
CCCCSc1nc(C(C)c2c(F)cccc2Cl)cc(=O)[nH]1 (racemic)	0.3	> 73000		1100	3900	5600			60	220		10	2200	600	
CC(c1cc(=O)[nH]c(SC2CCCC2)n1)c1c(F)cccc1Cl (racemic)	0.3	> 71000	> 237000	900	3000	> 71000	3000	10000				15	1800	1100	
CCCCSc1nc(C(C)c2c(F)cccc2F)c(CC)c(=O)[nH]1 (racemic)	57	> 3000	> 53	> 3000	> 3000	> 3000			93	130		3	390	280	1000
CC[C@H](C)Sc1nc([C@H](C)c2c(F)cccc2Cl)cc(=O)[nH]1 (racemic)	11	> 39000	> 3540	1220	1240	7400	111	113	24	229	673				
CC[C@H](C)Sc1nc([C@H](C)c2c(F)cccc2Cl)c(C)c(=O)[nH]1 (racemic)	43900	> 70400		> 70000	64000	> 70000			0.1						
CCC(C)Sc1nc(O)c(C)c(C(C)c2c(F)cccc2F)n1 (racemic)	0.9	> 3000	> 3330	110	71	> 3000	122	79				31	1700	670	
Cc1c(O)nc(SC(C)C)nc1C(C)c1c(F)cccc1F (racemic)	1			270	120	> 3000	270	120				3	580	280	
